Test results as given in ChEMBL document CHEMBL2346594, “Synthesis and evaluation of an imidazole derivative-fluorescein conjugate” (Bioorg Med Chem, 2013).
Activity calls are given as the source filed them. No cut-off for these calls is given here.

How the values were obtained:
SJSA-1 [1] = experiment: Cellular uptake in human SJSA1 cells expressing wild type p53 at 5 uM after 1 hr by fluorometric analysis in presence of nutlin-glycine; type: ADME, cell-based; conditions: sjsa-1, 1 h
HCT-116 [2] = experiment: Cellular uptake in human HCT116 cells expressing wild type p53 at 1 to 5 uM after 1 hr by fluorometric analysis; type: ADME, cell-based; conditions: hct-116, 1 h
In short: (§1)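 SJSA-1 or HCT116 cells were plated at 400,000/well and attached for 24 h. Fluorescein conjugate or free FAM was added at final 1 and 5 µM for 1 h at 37 °C, with DMSO and medium-only controls. Cells were washed three times in warm PBS, scraped and counted. About 10,000 cells/well were read by fluorescence at 485/520 nm; 3 runs per sample.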

HCT-116 [3] = experiment: Cellular uptake in human HCT116 cells expressing wild type p53 at 5 uM after 1 hr by fluorometric analysis in presence of nutlin-glycine; conditions: hct-116, 1 h
SJSA-1 [4] = experiment: Cellular uptake in human SJSA1 cells expressing wild type p53 at 1 to 5 uM after 1 hr by fluorometric analysis; type: ADME, cell-based; conditions: sjsa-1, 1 h; in short: as §1
SW480 = experiment: Antiproliferative activity against human SW480 cells harboring p53 mutant at 10 uM after 5 days by MTS assay; type: functional, cell-based
In short: (§2)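 Cells (wild-type or mutant p53) grown in recommended medium with 10% FBS at 37 °C under 5% CO2. Compounds were kept as 1 mmol/L DMSO stocks. Cells were seeded in 96-well plates and treated with serial concentrations (highest 10 µM) for 5 days, then read by MTS. Viability is % of untreated controls, mean SD, n = 4.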

RKO = experiment: Antiproliferative activity against human RKO cells expressing wild type p53 after 5 days by MTS assay; type: functional, cell-based; in short: as §2
SJSA-1 [5] = experiment: Antiproliferative activity against human SJSA1 cells expressing wild type p53 after 5 days by MTS assay; type: functional, cell-based; in short: as §2
HCT-116 [6] = experiment: Antiproliferative activity against human HCT116 cells expressing wild type p53 after 5 days by MTS assay; type: functional, cell-based; in short: as §2
HeLa = experiment: Antiproliferative activity against human HeLa cells harboring p53 mutant at 10 uM after 5 days by MTS assay; type: functional, cell-based; in short: as §2
Homo sapiens = species on record: Homo sapiens; experiment: Antiproliferative activity against human MDA-MB-435S cells harboring p53 mutant at 10 uM after 5 days by MTS assay; type: functional, cell-based; in short: as §2

Drug uptake (SJSA-1 [1]) | Drug uptake (HCT-116 [2]) | Drug uptake (HCT-116 [3]) | Drug uptake (SJSA-1 [4]) | Structure (SMILES) | Activity (SW480) | Activity (RKO) | Activity (SJSA-1 [5]) | Activity (HCT-116 [6]) | Activity (HeLa) | Activity (Homo sapiens)
Not Active | Active | Not Active | Active | CCOc1cc(OC)ccc1C1=N[C@@H](c2ccc(Br)cc2)[C@@H](c2ccc(Br)cc2)N1C(=O)N1CCN(CCOC(=O)CNC(=O)c2ccc(C(=O)O)c(-c3c4ccc(=O)cc-4oc4cc(O)ccc34)c2)CC1 (relative stereo) | – | – | – | – | – | –
– | – | – | – | CCOc1cc(OC)ccc1C1=N[C@@H](c2ccc(Br)cc2)[C@@H](c2ccc(Br)cc2)N1C(=O)N1CCN(CCOC(=O)CN)CC1 (relative stereo) | inactive | Dose-dependent effect | Dose-dependent effect | Dose-dependent effect | inactive | inactive
– | – | – | – | COc1ccc(C2=N[C@@H](c3ccc(Cl)cc3)[C@@H](c3ccc(Cl)cc3)N2C(=O)N2CCNC(=O)C2)c(OC(C)C)c1 (relative stereo) | inactive | Dose-dependent effect | Dose-dependent effect | Dose-dependent effect | inactive | inactive
